ChEMBL document CHEMBL4229472, “Surface Probing by Fragment-Based Screening and Computational Methods Identifies Ligandable Pockets on the von Hippel-Lindau (VHL) E3 Ubiquitin Ligase” (J Med Chem, 2018)

What was measured:
[1] = molecular target: Von Hippel-Lindau disease tumor suppressor/Elongin B/Elongin C (Homo sapiens, UniProt P40337); experiment: (§1) Binding affinity to N-terminal His6 tagged VHL (54 to 213 residues)/ELoC (17 to 112 residues)/EloB (1 to 120 residues) (unknown origin) complex expressed in Escherichia coli BL21(DE3) assessed as dissociation constant by ITC method
[2] = molecular target: Von Hippel-Lindau disease tumor suppressor/Elongin B/Elongin C (Homo sapiens) (UniProt P40337+Q15370+Q15369); experiment: as §1, with “change in melting temperature at 1 mM” for “dissociation constant”, “Sypro orange dye based differential scanning fluorimetric analysis” for “ITC method”
Method in brief: (§2)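 Thermal shift screen with each fragment tested as a singleton. Unfolding temperature is followed with a fluorescent dye that binds preferentially to unfolded protein. For line 1 the target is VCB alone. For line 3 it is VCB preincubated with HIF-1α peptide (VCBH), which separates binders of the HIF site from binders elsewhere in the complex.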

[3] = molecular target: T1, von Hippel-Lindau disease tumor suppressor/Elongin-C/Elongin-B/HIF1A (Homo sapiens) (UniProt Q16665+P40337+Q15370+Q15369); experiment: Binding affinity to N-terminal His6 tagged VHL (54 to 213 residues)/ELoC (17 to 112 residues)/EloB (1 to 120 residues)/HIF-1alpha (unknown origin) complex expressed in Escherichia coli BL21(DE3) assessed as change in melting temperature at 1 mM by Sypro orange dye based differential scanning fluorimetric analysis; method in brief: as §2
[4] = molecular target: T1, von Hippel-Lindau disease tumor suppressor/Elongin-C/Elongin-B/HIF1A (Homo sapiens); experiment: Binding affinity to N-terminal His6 tagged VHL (54 to 213 residues)/ELoC (17 to 112 residues)/EloB (1 to 120 residues)/HIF-1alpha (unknown origin) complex expressed in Escherichia coli BL21(DE3) assessed as change in melting temperature at 1 mM in presence of DEALA-Hyp-YIPMDDDFQLRSF by differential scanning fluorimetry

Row | Kd [1] | ΔTm [2] | ΔTm [3] | ΔTm [4] | SMILES
1 | 5 mM | > 0.5 °C | > 0.5 °C | – | OCc1ccc(-n2cccc2)cc1
2 | 6.7 mM | > 0.5 °C | > 0.5 °C | 1.2 °C | O=C1CCSc2ccc(Cl)cc21
3 | – | > 0.5 °C | > 0.5 °C | 0.7 °C | COC(=O)c1cc2occc2[nH]1
